Results from ChEMBL document CHEMBL1806421, “Design, synthesis and biological evaluation of urea derivatives from o-hydroxybenzylamines and phenylisocyanate as potential FabH inhibitors” (Bioorg Med Chem, 2011).
Values after ≈ are worked out from the molar mass of the structure shown.

How the values were obtained:
[1] = Toxicity in erythrocytes assessed as hemolytic activity; format: cell-based; details: erythrocyte
[2] = biological target: T1, 3-oxoacyl-[acyl-carrier-protein] synthase 3 (Escherichia coli, UniProt C3TDZ2); assay: Inhibition of Escherichia coli FabH expressed in Escherichia coli DH10B cells assessed as incorporation of 3H signal in the product after 25 mins by liquid scintillation
T1 sequence (C3TDZ2 whole entry): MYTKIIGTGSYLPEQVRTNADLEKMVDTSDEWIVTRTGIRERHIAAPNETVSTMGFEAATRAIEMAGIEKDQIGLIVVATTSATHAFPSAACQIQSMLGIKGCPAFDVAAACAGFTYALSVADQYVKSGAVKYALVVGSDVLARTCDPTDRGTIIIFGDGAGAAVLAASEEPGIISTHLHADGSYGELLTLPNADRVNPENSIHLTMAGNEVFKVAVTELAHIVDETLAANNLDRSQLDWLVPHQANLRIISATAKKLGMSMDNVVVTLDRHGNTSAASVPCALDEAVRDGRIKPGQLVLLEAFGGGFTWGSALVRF
In short: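 Native E. coli FabH was expressed from pET30 in DH10B and purified by Q-Sepharose, MonoQ and hydroxyapatite chromatography at 4 °C. Reaction used 20 mM Na₂HPO₄ pH 7.0, 0.5 mM DTT, holo-ACP and 1 nM FabH. It was stopped with ice-cold 50% TCA (5 min on ice) and the protein pelleted. ³H incorporation was read by liquid scintillation. Inhibitors came from DMSO stock, with final DMSO ≤2%.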

[3] = tested on: Staphylococcus aureus; assay: Antibacterial activity against Staphylococcus aureus after 24 hrs by MTT assay; format: functional
In short: (§1)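 MIC by MTT colorimetry in Mueller-Hinton medium. Inoculum was about 10⁵ cfu/mL, added to serial dilutions made from DMSO solutions, then incubated at 37 °C for 24 h. MTT in PBS (0.01 mol/L, pH 7.4; 2 mg/mL) was added to each well. Dye was extracted with isopropanol containing 5% 1 mol/L HCl for 12 h at room temperature, and OD was read at 550 nm.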

[4] = tested on: Bacillus subtilis; assay: Antibacterial activity against Bacillus subtilis after 24 hrs by MTT assay; format: functional; in short: as §1
[5] = tested on: Pseudomonas fluorescens; assay: Antibacterial activity against Pseudomonas fluorescens after 24 hrs by MTT assay; format: functional; in short: as §1
[6] = tested on: Escherichia coli; assay: Antibacterial activity against Escherichia coli ATCC 35218 after 24 hrs by MTT assay; format: functional; details: ATCC 35218, 24 h; in short: as §1

IC50 [2] [µM]	MIC [3] [µg/mL]	MIC [4] [µg/mL]	MIC [5] [µg/mL]	MIC [6] [µg/mL]	SMILES	LC30 [1] [µg/mL]
2.1					Nc1ccn([C@H]2CC[C@@H](COP(=O)(O)O)O2)c(=O)n1	> 10000
	50 (≈ 133 µM)	50 (≈ 133 µM)	12.5 (≈ 33.3 µM)	50 (≈ 133 µM)	Oc1c(Br)cc(Br)cc1CNc1ccc(F)cc1	
	25 (≈ 84.4 µM)	50 (≈ 169 µM)	6.25 (≈ 21.1 µM)	25 (≈ 84.4 µM)	Oc1ccc(Br)cc1CNc1ccccc1F	
	12.5 (≈ 42.2 µM)	50 (≈ 169 µM)	25 (≈ 84.4 µM)	12.5 (≈ 42.2 µM)	Oc1ccc(Br)cc1CNc1ccc(F)cc1	
	6.25 (≈ 20 µM)	50 (≈ 160 µM)	25 (≈ 80 µM)	12.5 (≈ 40 µM)	Oc1ccc(Br)cc1CNc1ccccc1Cl	
	50 (≈ 140 µM)	50 (≈ 140 µM)	25 (≈ 70 µM)	25 (≈ 70 µM)	Oc1ccc(Br)cc1CNc1ccccc1Br	
	25 (≈ 70 µM)	25 (≈ 70 µM)	12.5 (≈ 35 µM)	25 (≈ 70 µM)	Oc1ccc(Br)cc1CNc1ccc(Br)cc1	
	50 (≈ 171 µM)	50 (≈ 171 µM)	50 (≈ 171 µM)	50 (≈ 171 µM)	Cc1ccc(NCc2cc(Br)ccc2O)cc1	
	50 (≈ 162 µM)	50 (≈ 162 µM)	50 (≈ 162 µM)	50 (≈ 162 µM)	COc1ccc(NCc2cc(Br)ccc2O)cc1	
	25 (≈ 66.7 µM)	50 (≈ 133 µM)	50 (≈ 133 µM)	50 (≈ 133 µM)	Oc1c(Br)cc(Br)cc1CNc1ccccc1F	
	25 (≈ 63.9 µM)	6.25 (≈ 16 µM)	50 (≈ 128 µM)	25 (≈ 63.9 µM)	Oc1c(Br)cc(Br)cc1CNc1ccccc1Cl	
	12.5 (≈ 31.9 µM)	12.5 (≈ 31.9 µM)	12.5 (≈ 31.9 µM)	25 (≈ 63.9 µM)	Oc1c(Br)cc(Br)cc1CNc1ccc(Cl)cc1	
	50 (≈ 115 µM)	50 (≈ 115 µM)	50 (≈ 115 µM)	12.5 (≈ 28.7 µM)	Oc1c(Br)cc(Br)cc1CNc1ccccc1Br	
	50 (≈ 115 µM)	50 (≈ 115 µM)	50 (≈ 115 µM)	25 (≈ 57.3 µM)	Oc1c(Br)cc(Br)cc1CNc1ccc(Br)cc1	
	50 (≈ 135 µM)	50 (≈ 135 µM)	50 (≈ 135 µM)	50 (≈ 135 µM)	Cc1ccc(NCc2cc(Br)cc(Br)c2O)cc1	
	50 (≈ 129 µM)	25 (≈ 64.6 µM)	50 (≈ 129 µM)	50 (≈ 129 µM)	COc1ccc(NCc2cc(Br)cc(Br)c2O)cc1	
37.4	50 (≈ 120 µM)	25 (≈ 60.2 µM)	25 (≈ 60.2 µM)	12.5 (≈ 30.1 µM)	O=C(Nc1ccccc1)N(Cc1cc(Br)ccc1O)c1ccccc1F	> 10000

IC50 [2] [µM]	MIC [3] [µg/mL]	MIC [4] [µg/mL]	MIC [5] [µg/mL]	MIC [6] [µg/mL]	SMILES	LC30 [1] [µg/mL]
6.6	3.13 (≈ 7.54 µM)	6.25 (≈ 15.1 µM)	6.25 (≈ 15.1 µM)	1.56 (≈ 3.76 µM)	O=C(Nc1ccccc1)N(Cc1cc(Br)ccc1O)c1ccc(F)cc1	> 10000
21.8	3.13 (≈ 7.25 µM)	6.25 (≈ 14.5 µM)	25 (≈ 57.9 µM)	6.25 (≈ 14.5 µM)	O=C(Nc1ccccc1)N(Cc1cc(Br)ccc1O)c1ccccc1Cl	> 10000
4.7	1.56 (≈ 3.61 µM)	6.25 (≈ 14.5 µM)	3.13 (≈ 7.25 µM)	1.56 (≈ 3.61 µM)	O=C(Nc1ccccc1)N(Cc1cc(Br)ccc1O)c1ccc(Cl)cc1	> 10000
56.4	25 (≈ 52.5 µM)	6.25 (≈ 13.1 µM)	25 (≈ 52.5 µM)	12.5 (≈ 26.3 µM)	O=C(Nc1ccccc1)N(Cc1cc(Br)ccc1O)c1ccccc1Br	> 10000
41	12.5 (≈ 26.3 µM)	12.5 (≈ 26.3 µM)	12.5 (≈ 26.3 µM)	6.25 (≈ 13.1 µM)	O=C(Nc1ccccc1)N(Cc1cc(Br)ccc1O)c1ccc(Br)cc1	> 10000
	50 (≈ 122 µM)	12.5 (≈ 30.4 µM)	50 (≈ 122 µM)	50 (≈ 122 µM)	Cc1ccc(N(Cc2cc(Br)ccc2O)C(=O)Nc2ccccc2)cc1	
	12.5 (≈ 29.3 µM)	50 (≈ 117 µM)	50 (≈ 117 µM)	25 (≈ 58.5 µM)	COc1ccc(N(Cc2cc(Br)ccc2O)C(=O)Nc2ccccc2)cc1	
	25 (≈ 50.6 µM)	50 (≈ 101 µM)	12.5 (≈ 25.3 µM)	50 (≈ 101 µM)	O=C(Nc1ccccc1)N(Cc1cc(Br)cc(Br)c1O)c1ccccc1F	
71.7	12.5 (≈ 25.3 µM)	12.5 (≈ 25.3 µM)	25 (≈ 50.6 µM)	6.25 (≈ 12.6 µM)	O=C(Nc1ccccc1)N(Cc1cc(Br)cc(Br)c1O)c1ccc(F)cc1	> 10000
51.5	12.5 (≈ 24.5 µM)	50 (≈ 97.9 µM)	25 (≈ 49 µM)	6.25 (≈ 12.2 µM)	O=C(Nc1ccccc1)N(Cc1cc(Br)cc(Br)c1O)c1ccccc1Cl	> 10000
10.1	6.25 (≈ 12.2 µM)	25 (≈ 49 µM)	12.5 (≈ 24.5 µM)	3.13 (≈ 6.13 µM)	O=C(Nc1ccccc1)N(Cc1cc(Br)cc(Br)c1O)c1ccc(Cl)cc1	> 10000
	50 (≈ 90.1 µM)	50 (≈ 90.1 µM)	6.25 (≈ 11.3 µM)	50 (≈ 90.1 µM)	O=C(Nc1ccccc1)N(Cc1cc(Br)cc(Br)c1O)c1ccccc1Br	
	25 (≈ 45 µM)	50 (≈ 90.1 µM)	25 (≈ 45 µM)	12.5 (≈ 22.5 µM)	O=C(Nc1ccccc1)N(Cc1cc(Br)cc(Br)c1O)c1ccc(Br)cc1	
	6.25 (≈ 12.8 µM)	50 (≈ 102 µM)	50 (≈ 102 µM)	50 (≈ 102 µM)	Cc1ccc(N(Cc2cc(Br)cc(Br)c2O)C(=O)Nc2ccccc2)cc1	
	50 (≈ 98.8 µM)	50 (≈ 98.8 µM)	25 (≈ 49.4 µM)	12.5 (≈ 24.7 µM)	COc1ccc(N(Cc2cc(Br)cc(Br)c2O)C(=O)Nc2ccccc2)cc1	
	6.25 (≈ 20 µM)	25 (≈ 80 µM)	12.5 (≈ 40 µM)	6.25 (≈ 20 µM)	Oc1ccc(Br)cc1CNc1ccc(Cl)cc1	
	1.56 (≈ 3.23 µM)	1.56 (≈ 3.23 µM)	3.13 (≈ 6.47 µM)	3.13 (≈ 6.47 µM)	NC[C@H]1O[C@H](O[C@H]2[C@H](O)[C@@H](O[C@H]3O[C@H](CO)[C@@H](O)[C@H](N)[C@H]3O)[C@H](N)C[C@@H]2N)[C@H](N)[C@@H](O)[C@@H]1O [BEKANAMYCIN]	
